ChEMBL document CHEMBL5653631, “A Potent and Selective ULK1 Inhibitor Suppresses Autophagy and Sensitizes Cancer Cells to Nutrient Stress” (iScience, 2018)
Blank lines part the entries; values can stand above or below the compound they belong to.

What was measured:
[1] = target: Insulin receptor (Homo sapiens) (UniProt P06213); experiment: Inhibition of human recombinant INSR at 500 nM in presence of ATP by radiometric assay relative to control
[2] = target: Tyrosine-protein kinase SYK (Homo sapiens) (UniProt P43405); experiment: Inhibition of human recombinant SYK at 500 nM in presence of ATP by radiometric assay relative to control
[3] = target: T1, MAP kinase-activated protein kinase 5 (Homo sapiens) (UniProt Q8IW41); experiment: Inhibition of human recombinant MAPKAPK5 at 500 nM in presence of ATP by radiometric assay relative to control
T1 sequence (whole entry): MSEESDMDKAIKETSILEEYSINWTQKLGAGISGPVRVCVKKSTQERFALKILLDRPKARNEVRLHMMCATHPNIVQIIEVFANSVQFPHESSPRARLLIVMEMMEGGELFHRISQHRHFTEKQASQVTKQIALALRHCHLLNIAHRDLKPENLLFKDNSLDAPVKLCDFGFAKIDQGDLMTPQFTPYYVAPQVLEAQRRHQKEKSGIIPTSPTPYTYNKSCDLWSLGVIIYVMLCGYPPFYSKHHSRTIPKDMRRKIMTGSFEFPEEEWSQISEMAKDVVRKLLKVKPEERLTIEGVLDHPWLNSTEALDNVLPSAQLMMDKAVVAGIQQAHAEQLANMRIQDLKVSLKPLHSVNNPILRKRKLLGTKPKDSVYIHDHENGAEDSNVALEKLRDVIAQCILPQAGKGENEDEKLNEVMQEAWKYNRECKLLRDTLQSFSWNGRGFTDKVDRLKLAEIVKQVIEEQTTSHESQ

[4] = target: Tyrosine-protein kinase ABL2 (Homo sapiens) (UniProt P42684); experiment: Inhibition of human recombinant ABL2 at 500 nM in presence of ATP by radiometric assay relative to control
Summary of the method: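 Panel of 327 recombinant human kinases in radiometric activity assays, each screened in duplicate at a single inhibitor concentration; percent activity remaining relative to vehicle control, percent inhibition taken as 100 minus activity remaining.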

[5] = target: Dual specificity tyrosine-phosphorylation-regulated kinase 1A (Homo sapiens) (UniProt Q13627); experiment: Inhibition of human recombinant DYRK1A at 40 nM in presence of ATP by radiometric assay relative to control
[6] = target: Focal adhesion kinase 1 (Homo sapiens) (UniProt Q05397); experiment: Inhibition of human recombinant FAK at 15 nM in presence of ATP by radiometric assay relative to control
Focal adhesion kinase 1 (Homo sapiens), sequence (Q05397 2-1052 limits assumed): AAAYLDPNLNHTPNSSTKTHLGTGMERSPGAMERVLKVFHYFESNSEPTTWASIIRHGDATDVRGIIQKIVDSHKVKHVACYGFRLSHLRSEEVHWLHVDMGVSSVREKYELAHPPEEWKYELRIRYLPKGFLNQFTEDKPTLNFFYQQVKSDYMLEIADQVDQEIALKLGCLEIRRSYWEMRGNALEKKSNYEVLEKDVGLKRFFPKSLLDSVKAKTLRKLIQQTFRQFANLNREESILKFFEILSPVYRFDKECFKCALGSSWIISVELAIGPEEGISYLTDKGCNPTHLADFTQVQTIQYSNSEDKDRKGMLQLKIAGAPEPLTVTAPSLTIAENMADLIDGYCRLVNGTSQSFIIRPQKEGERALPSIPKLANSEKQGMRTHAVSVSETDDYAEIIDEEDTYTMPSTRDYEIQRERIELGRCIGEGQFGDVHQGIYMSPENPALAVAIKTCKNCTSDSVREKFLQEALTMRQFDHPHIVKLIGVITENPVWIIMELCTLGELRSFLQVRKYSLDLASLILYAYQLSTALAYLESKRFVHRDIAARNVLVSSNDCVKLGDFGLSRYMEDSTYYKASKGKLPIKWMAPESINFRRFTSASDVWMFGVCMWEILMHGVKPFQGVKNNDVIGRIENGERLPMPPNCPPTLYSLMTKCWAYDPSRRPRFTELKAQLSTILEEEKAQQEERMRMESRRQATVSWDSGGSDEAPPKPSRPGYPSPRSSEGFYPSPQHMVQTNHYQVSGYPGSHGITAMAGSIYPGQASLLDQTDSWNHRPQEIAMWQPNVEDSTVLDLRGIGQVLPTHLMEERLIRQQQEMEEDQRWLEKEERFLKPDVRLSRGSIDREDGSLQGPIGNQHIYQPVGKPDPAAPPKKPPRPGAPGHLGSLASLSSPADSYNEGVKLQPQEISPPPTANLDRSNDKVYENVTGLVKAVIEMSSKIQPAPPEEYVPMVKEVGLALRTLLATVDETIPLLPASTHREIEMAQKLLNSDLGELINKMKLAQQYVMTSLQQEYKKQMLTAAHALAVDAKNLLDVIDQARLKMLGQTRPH

[7] = target: Casein kinase I isoform gamma-2 (Homo sapiens) (UniProt P78368); experiment: Inhibition of human recombinant CK1g2 at 15 nM in presence of ATP by radiometric assay relative to control
Casein kinase I isoform gamma-2 (Homo sapiens), sequence (P78368 whole entry, looked up, canonical isoform): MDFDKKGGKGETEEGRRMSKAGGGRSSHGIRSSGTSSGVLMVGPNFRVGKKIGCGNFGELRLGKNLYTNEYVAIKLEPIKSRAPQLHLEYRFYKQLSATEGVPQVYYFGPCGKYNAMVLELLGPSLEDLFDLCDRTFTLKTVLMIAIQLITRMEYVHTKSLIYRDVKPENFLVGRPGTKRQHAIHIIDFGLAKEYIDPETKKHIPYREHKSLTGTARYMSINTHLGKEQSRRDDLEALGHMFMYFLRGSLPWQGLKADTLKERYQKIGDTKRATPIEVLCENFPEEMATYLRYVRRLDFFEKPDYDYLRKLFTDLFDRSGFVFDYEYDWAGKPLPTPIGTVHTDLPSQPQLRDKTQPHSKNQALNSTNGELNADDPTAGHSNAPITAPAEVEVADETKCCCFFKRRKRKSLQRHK

[8] = target: Serine/threonine-protein kinase Nek4 (Homo sapiens) (UniProt P51957); experiment: Inhibition of human recombinant NEK4 at 15 nM in presence of ATP by radiometric assay relative to control
Serine/threonine-protein kinase Nek4 (Homo sapiens), sequence (P51957 whole entry, looked up): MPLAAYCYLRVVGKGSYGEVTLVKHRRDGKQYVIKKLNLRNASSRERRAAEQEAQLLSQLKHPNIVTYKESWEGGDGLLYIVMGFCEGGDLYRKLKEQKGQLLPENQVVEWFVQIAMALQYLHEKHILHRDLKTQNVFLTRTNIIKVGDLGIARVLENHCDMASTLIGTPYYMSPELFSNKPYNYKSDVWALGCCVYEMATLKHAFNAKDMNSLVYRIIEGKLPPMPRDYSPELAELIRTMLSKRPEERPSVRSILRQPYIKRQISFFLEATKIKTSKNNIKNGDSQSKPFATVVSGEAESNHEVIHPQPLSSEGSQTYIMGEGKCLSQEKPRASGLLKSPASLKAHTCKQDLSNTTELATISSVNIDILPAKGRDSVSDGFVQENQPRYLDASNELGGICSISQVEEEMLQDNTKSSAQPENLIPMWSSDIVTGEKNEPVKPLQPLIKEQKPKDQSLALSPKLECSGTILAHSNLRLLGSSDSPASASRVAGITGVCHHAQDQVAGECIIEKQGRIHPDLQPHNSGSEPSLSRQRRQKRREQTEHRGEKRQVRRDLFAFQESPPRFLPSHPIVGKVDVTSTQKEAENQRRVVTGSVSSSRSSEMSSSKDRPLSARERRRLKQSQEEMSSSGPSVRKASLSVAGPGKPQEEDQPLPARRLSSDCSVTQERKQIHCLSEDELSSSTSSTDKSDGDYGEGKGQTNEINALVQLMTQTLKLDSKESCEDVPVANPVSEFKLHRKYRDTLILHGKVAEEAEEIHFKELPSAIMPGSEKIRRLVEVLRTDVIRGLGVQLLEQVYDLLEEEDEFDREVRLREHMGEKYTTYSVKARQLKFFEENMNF

[9] = target: Tyrosine-protein kinase Fes/Fps (Homo sapiens) (UniProt P07332); experiment: Inhibition of human recombinant FES at 15 nM in presence of ATP by radiometric assay relative to control
[10] = target: T2, Ephrin type-A receptor 8 (Homo sapiens) (UniProt P29322); experiment: Inhibition of human recombinant EphA8 at 15 nM in presence of ATP by radiometric assay relative to control
T2 sequence (whole entry): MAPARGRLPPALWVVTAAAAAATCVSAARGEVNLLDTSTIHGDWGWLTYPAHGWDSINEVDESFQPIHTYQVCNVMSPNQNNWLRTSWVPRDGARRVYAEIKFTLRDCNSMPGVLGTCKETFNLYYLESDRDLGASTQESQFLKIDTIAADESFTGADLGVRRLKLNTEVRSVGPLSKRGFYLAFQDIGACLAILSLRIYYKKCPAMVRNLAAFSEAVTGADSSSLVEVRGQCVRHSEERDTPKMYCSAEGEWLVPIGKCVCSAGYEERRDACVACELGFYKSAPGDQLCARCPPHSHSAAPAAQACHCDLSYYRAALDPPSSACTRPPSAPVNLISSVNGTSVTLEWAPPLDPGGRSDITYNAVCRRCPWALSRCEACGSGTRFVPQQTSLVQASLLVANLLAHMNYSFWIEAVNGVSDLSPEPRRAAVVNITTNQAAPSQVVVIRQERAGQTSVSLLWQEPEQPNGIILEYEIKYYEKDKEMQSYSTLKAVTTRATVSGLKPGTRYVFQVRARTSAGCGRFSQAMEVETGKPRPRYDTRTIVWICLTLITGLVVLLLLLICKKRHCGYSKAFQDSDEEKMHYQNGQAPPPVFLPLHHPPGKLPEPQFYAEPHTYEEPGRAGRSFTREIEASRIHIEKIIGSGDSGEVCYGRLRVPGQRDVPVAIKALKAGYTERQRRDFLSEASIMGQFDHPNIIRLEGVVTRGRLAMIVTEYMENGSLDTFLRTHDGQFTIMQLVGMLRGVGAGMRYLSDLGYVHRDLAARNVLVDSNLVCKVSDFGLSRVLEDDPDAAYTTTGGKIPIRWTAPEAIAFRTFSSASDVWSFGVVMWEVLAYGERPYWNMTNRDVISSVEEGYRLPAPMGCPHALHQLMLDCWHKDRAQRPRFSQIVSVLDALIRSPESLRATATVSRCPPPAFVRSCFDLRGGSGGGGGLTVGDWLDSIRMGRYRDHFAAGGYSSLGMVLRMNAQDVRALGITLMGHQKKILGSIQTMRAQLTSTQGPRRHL

[11] = target: Insulin-like growth factor 1 receptor (Homo sapiens) (UniProt P08069); experiment: Inhibition of human recombinant IGF1R at 15 nM related to control ULK1
Insulin-like growth factor 1 receptor (Homo sapiens), sequence (P08069 31-736 limits assumed): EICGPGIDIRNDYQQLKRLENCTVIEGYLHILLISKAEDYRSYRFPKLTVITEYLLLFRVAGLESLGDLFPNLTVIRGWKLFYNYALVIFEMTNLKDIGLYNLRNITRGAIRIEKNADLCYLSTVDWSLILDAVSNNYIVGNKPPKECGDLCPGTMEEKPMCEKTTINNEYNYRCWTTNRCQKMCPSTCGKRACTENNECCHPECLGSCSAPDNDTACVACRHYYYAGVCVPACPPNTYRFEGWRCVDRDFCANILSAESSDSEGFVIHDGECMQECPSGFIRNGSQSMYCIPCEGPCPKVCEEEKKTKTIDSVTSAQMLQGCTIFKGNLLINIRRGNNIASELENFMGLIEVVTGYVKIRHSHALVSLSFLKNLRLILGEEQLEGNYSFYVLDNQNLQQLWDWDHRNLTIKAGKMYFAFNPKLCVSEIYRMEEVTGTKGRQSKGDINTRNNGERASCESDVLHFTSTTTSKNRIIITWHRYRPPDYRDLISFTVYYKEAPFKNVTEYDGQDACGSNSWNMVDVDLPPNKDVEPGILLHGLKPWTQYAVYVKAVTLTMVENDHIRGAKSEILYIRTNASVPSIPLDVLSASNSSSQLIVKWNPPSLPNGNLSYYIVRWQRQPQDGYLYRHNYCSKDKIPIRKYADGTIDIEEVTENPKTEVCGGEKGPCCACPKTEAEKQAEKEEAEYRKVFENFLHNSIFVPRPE
Insulin-like growth factor 1 receptor (Homo sapiens), sequence (P08069 741-1367 limits assumed): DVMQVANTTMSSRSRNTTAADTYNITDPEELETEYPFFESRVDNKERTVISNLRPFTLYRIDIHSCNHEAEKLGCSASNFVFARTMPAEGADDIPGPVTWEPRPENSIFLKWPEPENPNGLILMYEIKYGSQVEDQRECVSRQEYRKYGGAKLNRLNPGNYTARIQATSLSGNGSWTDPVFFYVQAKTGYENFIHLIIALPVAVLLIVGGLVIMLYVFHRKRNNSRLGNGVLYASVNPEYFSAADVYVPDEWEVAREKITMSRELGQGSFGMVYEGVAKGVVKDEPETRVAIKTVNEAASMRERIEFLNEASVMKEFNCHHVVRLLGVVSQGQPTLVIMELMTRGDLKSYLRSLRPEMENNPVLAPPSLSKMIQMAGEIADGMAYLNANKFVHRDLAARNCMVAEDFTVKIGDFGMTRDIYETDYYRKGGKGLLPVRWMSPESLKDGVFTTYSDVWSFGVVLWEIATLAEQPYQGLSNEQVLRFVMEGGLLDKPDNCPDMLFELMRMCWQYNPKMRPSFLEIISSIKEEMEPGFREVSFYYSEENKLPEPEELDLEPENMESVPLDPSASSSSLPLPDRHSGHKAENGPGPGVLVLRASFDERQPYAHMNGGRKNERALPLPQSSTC

Insulin receptor (Homo sapiens), sequence (P06213 28-758 limits assumed): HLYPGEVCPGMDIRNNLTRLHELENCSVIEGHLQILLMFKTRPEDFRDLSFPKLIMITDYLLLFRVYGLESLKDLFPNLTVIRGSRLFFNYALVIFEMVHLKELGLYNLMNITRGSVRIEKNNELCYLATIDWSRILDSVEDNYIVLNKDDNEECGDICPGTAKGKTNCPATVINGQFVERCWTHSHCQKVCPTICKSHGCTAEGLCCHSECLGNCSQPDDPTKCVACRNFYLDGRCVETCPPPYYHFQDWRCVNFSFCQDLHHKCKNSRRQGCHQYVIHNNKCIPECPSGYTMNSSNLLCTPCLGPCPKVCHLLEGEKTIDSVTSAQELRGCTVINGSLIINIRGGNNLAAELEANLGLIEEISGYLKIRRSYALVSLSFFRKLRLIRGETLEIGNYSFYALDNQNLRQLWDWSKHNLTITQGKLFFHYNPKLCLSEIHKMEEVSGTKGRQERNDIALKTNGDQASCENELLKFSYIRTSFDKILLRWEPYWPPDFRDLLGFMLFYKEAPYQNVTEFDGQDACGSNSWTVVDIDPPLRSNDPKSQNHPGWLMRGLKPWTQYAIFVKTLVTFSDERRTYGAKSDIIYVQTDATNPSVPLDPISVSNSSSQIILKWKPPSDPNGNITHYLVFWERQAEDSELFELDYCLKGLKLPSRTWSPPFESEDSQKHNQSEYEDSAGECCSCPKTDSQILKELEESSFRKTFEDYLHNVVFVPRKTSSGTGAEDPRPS
Insulin receptor (Homo sapiens), sequence (P06213 763-1382 limits assumed): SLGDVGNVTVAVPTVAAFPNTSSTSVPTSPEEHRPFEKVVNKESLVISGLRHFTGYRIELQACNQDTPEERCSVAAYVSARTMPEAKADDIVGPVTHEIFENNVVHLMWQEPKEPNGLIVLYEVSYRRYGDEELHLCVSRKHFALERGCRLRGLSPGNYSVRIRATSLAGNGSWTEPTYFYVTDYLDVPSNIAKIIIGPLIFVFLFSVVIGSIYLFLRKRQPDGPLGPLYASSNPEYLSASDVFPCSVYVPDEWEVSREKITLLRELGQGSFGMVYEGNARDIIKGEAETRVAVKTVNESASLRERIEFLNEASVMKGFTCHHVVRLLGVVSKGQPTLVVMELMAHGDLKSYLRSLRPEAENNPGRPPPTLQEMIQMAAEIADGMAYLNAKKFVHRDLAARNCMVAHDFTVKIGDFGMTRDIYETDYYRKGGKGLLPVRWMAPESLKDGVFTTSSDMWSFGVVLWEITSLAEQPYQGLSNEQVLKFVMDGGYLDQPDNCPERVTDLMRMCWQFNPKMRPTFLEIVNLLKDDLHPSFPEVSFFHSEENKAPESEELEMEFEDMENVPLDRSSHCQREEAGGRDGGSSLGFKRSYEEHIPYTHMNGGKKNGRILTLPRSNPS

- inhibition [1]: 0%
- inhibition [2]: 0%
- inhibition [3]: 0%
- inhibition [4]: 21%
Structure (SMILES): CNC(=O)c1ccccc1Oc1nc(Nc2cc(OC)c(OC)c(OC)c2)ncc1Br

- inhibition [5]: 43%
Structure (SMILES): O=C(N[C@@H](C1CC1)C(F)(F)F)c1cc(-c2cnn3cc(-c4ccc(F)cc4)cnc23)cs1

- inhibition [6]: 0%
- inhibition [7]: 0%
- inhibition [8]: 6%
- inhibition [9]: 0%
- inhibition [10]: 0%
- fold change (FC) [11]: 0
Structure (SMILES): CC(C)[C@H](NC(=O)c1cc(-c2cnn3cc(-c4ccc(OCCN5CCCCC5)cc4)cnc23)cs1)C(F)(F)F
